Measured values from different studies.
Protocols differ between the studies behind these lines.
Cell line: MCF7
Read-out: cell growth or viability

| SMILES | method | time | IC50 |
| --- | --- | --- | --- |
| CCOC(=O)c1c(C)nc2ccc(-c3cccc(F)c3)cc2c1O | MTT | 48 h | 10.5 µM |
| CO[C@H]1[C@H](O[C@H]([C@H]2O[C@@H](n3ccc(=O)[nH]c3=O)[C@H](O)[C@@H]2O)[C@H](NCCCNC(=O)[C@@H](NC(=O)[C@@H](NC(=O)N[C@H](C(=O)O)C(C)C)[C@@H]2CCN=C(N)N2)[C@@H](O)C(C)C)C(=O)O)O[C@H](CN)[C@H]1O | WST-1 | – | > 35 µM |
| O=[N+]([O-])c1ccc(O)c(C=NNc2ccc(Br)cc2)c1 | MTT | 24 h | 8.67 µM |
| COc1ccccc1/C=N/N=C1\C(=O)Nc2ccccc21 | MTT | 24 h | 45.6 µg/mL |
| S=C(N/N=C/c1cccc2cc3ccccc3nc12)Nc1ccccc1 | MTT | 48 h | > 50 µM |
| O=C(O)c1cn(Cc2ccc(C(F)(F)F)cc2)c2ccc(Oc3ccccc3)cc2c1=O | MTT | 48 h | 21.2 µM |
| COC(=O)c1ccc2c(c1)NC(=O)/C2=C(\Nc1ccc(N(C)C(=O)CN2CCN(C)CC2)cc1)c1ccccc1 | MTT | 24 h | 0.98 µM |
| NS(=O)(=O)c1ccc(-n2nc(-c3nnc(CCl)o3)cc2-c2ccccc2)cc1 | fluorescence | 48 h | 31.4 µM |
| c1ccc(Cn2nc(-c3ncc(-c4ccccc4)s3)c3ccccc32)cc1 | – | 48 h | 73.8 µM |
| CC(C)c1cccc(C(C)C)c1N=C1C(=O)N(Cc2ccc(Br)cc2)c2ccccc21 | MTT | 48 h | 52.6 µM |
| O=C(NO)Nc1nc2c(Cl)cc(Cl)cc2c(=O)n1-c1ccccc1 | MTT | 48 h | > 200 µM |
| O=C1C(=Nc2ccc(Cl)cc2Br)c2ccccc2N1Cc1ccc([N+](=O)[O-])cc1 | MTT | 48 h | 2.33 µM |
| O=C1CS/C(=N\c2cc(C(F)(F)F)ccc2-c2nnc(N3C(=O)CS/C3=N\c3ccc(F)c(O)c3)s2)N1c1ccc(F)c(O)c1 | MTT | – | 25.8 µM |
| COc1cccc2c1C(=O)c1c(O)c3c(c(O)c1C2=O)C[C@@](O)(C(=O)CO)C[C@@H]3O[C@H]1C[C@H](N)[C@H](O)[C@H](C)O1 | MTT | 24 h | 3.94 µM |
| COc1cc(N=C2C(=O)Nc3ccccc32)cc(OC)c1 | MTT | 48 h | 16.2 µM |
| CN(C)c1cccc(Nc2nc(-c3ccncc3)nc3c2CNCC3)c1 | MTT | – | 46.4 µM |
| Fc1ccc2c(-c3nnc(Cc4ccccc4)s3)nn(Cc3ccc(Cl)cc3Cl)c2c1 | – | 48 h | 89.3 µM |
| O=c1[nH]cc(F)c(=O)[nH]1 | MTT | 48 h | 11.3 µM |
| C[C@H]1[C@H](C)CC[C@]2(C)CC[C@]3(C)C(=CC(=O)[C@@H]4[C@@]5(C)CC[C@@H](O)[C@](C)(C(=O)NCc6cn(-c7cccc(C(F)(F)F)c7)nn6)[C@@H]5CC[C@]43C)[C@H]12 | MTT | 24 h | 73.2 µM |
| C/C(=N\NC(=O)/N=C(\C)c1c(O)c2ccccc2oc1=O)c1c(O)c2ccccc2oc1=O | MTT | 48 h | 12.6 µM |
| C#CCn1c(C2CC(c3ccc(F)cc3)=NN2C(C)=O)nc2ccccc21 (stereo not drawn) | LDH | 48 h | 2.97 µM |
